Test results as given in ChEMBL document CHEMBL4732088, “Identification and optimization of piperlongumine analogues as potential antioxidant and anti-inflammatory agents via activation of Nrf2” (Eur J Med Chem, 2021).
Calls of active or inactive are those of the source. No cut-off for these calls is given here.

Legend:
PC-12 [1] = test: Protection against H2O2-induced mitochondrial dysfunction in rat PC12 cells assessed as change in mitochondrial membrane potential loss at 5 uM pretreated with compound followed by H2O2 addition by JC-1 staining based flow cytometry (reference value: 21.3 %); format: functional
How it was run: (§1)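 Mitochondrial membrane potential in PC12 cells pretreated with compound (5, 10, 20 μM), then exposed to H₂O₂ (200 μM) or 6-OHDA (150 μM). JC-1 staining, red-to-green fluorescence shift read by flow cytometry. Mean ± SD, n = 3.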

[2] = Antioxidant activity assessed as ABTS radical scavenging activity; format: functional
PC-12 [3] = test: (§2) Prevention of 6-OHDA-induced calcium overload in rat PC12 cells assessed as reduction in intracellular free calcium by measuring mean fluorescence intensity at 20 uM pretreated with compound followed by 6-OHDA addition measured after 24 hrs by Fluo-3AM based fluorescence assay (reference value: 6708.18%); format: functional
PC-12 [4] = test: Neuroprotective activity against H2O2-induced cell death in rat PC12 cells assessed as cell viability at 20 uM preincubated for 30 mins in presence of ZNPP followed by H2O2 stimulation and measured after 24 hrs by MTT assay; format: functional, cell-based; settings: time 24.5 hrs
How it was run: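 PC12 cells incubated 30 min with compound (20 μM) plus brusatol (10 nM) or ZnPP (10 nM), then insult for 24 h (H₂O₂ stated as 150 μM); viability by MTT.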

PC-12 [5] = test: Protection against H2O2-induced mitochondrial dysfunction in rat PC12 cells assessed as change in mitochondrial membrane potential at 20 uM pretreated with compound followed by H2O2 addition by JC-1 staining based flow cytometry (reference value: 78.7 %); format: functional; how it was run: as §1
PC-12 [6] = test: Protection against H2O2-induced apoptosis in rat PC12 cells assessed as early apoptotic cells at 10 uM incubated for 24 hrs by annexin V FITC/propidium iodide staining based flow cytometry (reference value: 3.9 %); format: functional
PC-12 [7] = test: Neuroprotective activity against 6-OHDA-induced apoptosis in rat PC12 cells assessed as reduction in apoptotic nuclei at 5 to 20 uM pretreated with compound followed by Hoechst 33342 staining based fluorescence microscopy analysis; settings: dose 5-20 µM
PC-12 [8] = test: Protection against 6-OHDA-induced apoptosis in rat PC12 cells assessed as necrotic cells at 5 uM incubated for 24 hrs by annexin V FITC/propidium iodide staining based flow cytometry (reference value: 1.1 %); format: functional
PC-12 [9] = test: as §2, with “5” for “20”; format: functional
PC-12 [10] = test: Neuroprotective activity against 6-OHDA-induced cell damage in rat PC12 cells preincubated for 24 hrs followed by 6-OHDA treatment by MTT assay; format: functional, cell-based; settings: dose 5-20 µM
How it was run: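 PC12 cells pretreated 24 h with compound (5, 10, 20 μM), then H₂O₂ (200 μM) or 6-OHDA (150 μM); viability by MTT; mean ± SD, three independent experiments.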

PC-12 [11] = test: Protection against 6-OHDA-induced mitochondrial dysfunction in rat PC12 cells assessed as change in mitochondrial membrane potential loss at 20 uM pretreated with compound followed by 6-OHDA addition by JC-1 staining based flow cytometry (reference value: 26.8 %); format: functional; how it was run: as §1
PC-12 [12] = test: Protection against H2O2-induced oxidative damage in rat PC12 cells assessed as intracellular ROS level by measuring mean fluorescence intensity at 5 uM pretreated with compound followed by H2O2 stimulation by DCFH-DA staining based flow cytometry (reference value: 233032.55); format: functional
PC-12 [13] = test: Protection against H2O2-induced apoptosis in rat PC12 cells assessed as early apoptotic cells at 5 uM incubated for 24 hrs by annexin V FITC/propidium iodide staining based flow cytometry (reference value: 3.9 %); format: functional
[14] = target: T1, Nuclear factor erythroid 2-related factor 2 (Rattus norvegicus) (UniProt O54968); test: Activation of Nrf2 in rat PC12 cells assessed as increase in TrxR1 protein level at 20 uM after 24 hrs by Western blot analysis; format: cell-based; settings: PC-12, filed as activator
T1 sequence (whole entry): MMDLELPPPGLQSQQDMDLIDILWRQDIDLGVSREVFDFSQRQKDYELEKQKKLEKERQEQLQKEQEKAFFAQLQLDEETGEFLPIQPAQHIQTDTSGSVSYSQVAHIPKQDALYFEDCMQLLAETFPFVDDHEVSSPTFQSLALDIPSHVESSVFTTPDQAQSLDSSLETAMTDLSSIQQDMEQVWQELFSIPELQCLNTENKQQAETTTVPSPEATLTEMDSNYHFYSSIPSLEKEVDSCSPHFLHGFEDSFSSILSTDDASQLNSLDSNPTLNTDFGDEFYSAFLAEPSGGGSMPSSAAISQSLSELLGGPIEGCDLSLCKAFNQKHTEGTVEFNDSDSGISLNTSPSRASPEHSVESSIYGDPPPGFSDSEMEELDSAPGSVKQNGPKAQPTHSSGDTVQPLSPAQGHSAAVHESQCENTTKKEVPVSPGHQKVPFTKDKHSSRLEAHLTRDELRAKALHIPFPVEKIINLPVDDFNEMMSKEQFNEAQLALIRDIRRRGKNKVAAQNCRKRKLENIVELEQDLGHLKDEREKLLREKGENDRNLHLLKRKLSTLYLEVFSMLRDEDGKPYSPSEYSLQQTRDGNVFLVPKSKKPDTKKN

[15] = target: T2, Nuclear factor erythroid 2-related factor 2 (Mus musculus) (UniProt Q60795); test: Activation of Nrf2 in mouse BV2 cells assessed as upregulation of GCLC protein expression after 24 hrs by Western blot analysis; format: cell-based; settings: BV-2, filed as activator, dose 5-20 µM
T2 sequence (whole entry): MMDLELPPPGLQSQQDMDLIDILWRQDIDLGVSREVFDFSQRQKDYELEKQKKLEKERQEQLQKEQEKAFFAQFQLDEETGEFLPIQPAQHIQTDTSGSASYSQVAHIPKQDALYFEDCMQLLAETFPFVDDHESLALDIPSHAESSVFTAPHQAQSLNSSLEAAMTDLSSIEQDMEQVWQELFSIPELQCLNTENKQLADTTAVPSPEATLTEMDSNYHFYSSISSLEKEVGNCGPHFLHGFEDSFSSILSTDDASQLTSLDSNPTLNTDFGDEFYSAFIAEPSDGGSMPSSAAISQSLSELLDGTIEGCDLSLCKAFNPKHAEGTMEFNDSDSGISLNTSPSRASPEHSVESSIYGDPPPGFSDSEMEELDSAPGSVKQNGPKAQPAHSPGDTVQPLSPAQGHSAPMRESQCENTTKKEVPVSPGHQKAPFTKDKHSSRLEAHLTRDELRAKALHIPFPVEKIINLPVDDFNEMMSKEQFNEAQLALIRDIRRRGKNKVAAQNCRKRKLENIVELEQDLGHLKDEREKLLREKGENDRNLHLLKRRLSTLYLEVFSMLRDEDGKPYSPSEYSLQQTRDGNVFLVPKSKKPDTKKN
How it was run: (§3)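 BV2 microglia exposed to compound for 24 h over a concentration series; Nrf2, NQO1, HO-1, TrxR1, GCLM and GCLC protein levels read by Western blot.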

[16] = target: T2, Nuclear factor erythroid 2-related factor 2 (Mus musculus); test: Activation of Nrf2 in mouse BV2 cells assessed as upregulation of TrxR1 protein expression after 24 hrs by Western blot analysis; format: cell-based; settings: BV-2, filed as activator, dose 5-20 µM; how it was run: as §3

CCN(C)C(=O)N1CCN(C(=O)/C=C/c2ccc(F)cc2)C1=O
Activity (PC-12 [1]): 13.2%
Activity [2]: inactive
Flu intensity (PC-12 [3]): 4161.82
Activity (PC-12 [4]): inactive
Activity (PC-12 [5]): 92.8%
Activity (PC-12 [6]): 2.1%
Activity (PC-12 [7]): Active
Activity (PC-12 [8]): 1%
Flu intensity (PC-12 [9]): 4910.91
Activity (PC-12 [10]): Dose-dependent effect
Activity (PC-12 [11]): 10.7%
Flu intensity (PC-12 [12]): 205329.36
Activity (PC-12 [13]): 5.1%
Activity [14]: Active
Activity [15]: Dose-dependent effect
Activity [16]: Dose-dependent effect
